# Test results as given in ChEMBL document CHEMBL2040760, “Synthesis and biological evaluation of novel (-)-Cercosporamide derivatives as potent selective PPARγ modulators” (Eur J Med Chem, 2012).
# Activity calls are given as the source filed them. The rule behind the calls is not given here.
# What was measured:
# [1] = biological target: T1, Peroxisome proliferator-activated receptor gamma (Homo sapiens) (UniProt P37231); assay: Modulation of full-length human pSG5-fused PPARgamma expressed in MG-63 cells co-expressing pGV-P2-PPRE after 24 hrs by luciferase reporter gene based transactivation assay relative to 5-(4-{[6-(4-hydroxy-3,5-dimethylphenoxy)-1-methyl-1H-benzimidazol- 2-yl]methoxy}benzyl)-1,3-thiazolidine-2,4-dione; format: cell-based
# T1 sequence (whole entry): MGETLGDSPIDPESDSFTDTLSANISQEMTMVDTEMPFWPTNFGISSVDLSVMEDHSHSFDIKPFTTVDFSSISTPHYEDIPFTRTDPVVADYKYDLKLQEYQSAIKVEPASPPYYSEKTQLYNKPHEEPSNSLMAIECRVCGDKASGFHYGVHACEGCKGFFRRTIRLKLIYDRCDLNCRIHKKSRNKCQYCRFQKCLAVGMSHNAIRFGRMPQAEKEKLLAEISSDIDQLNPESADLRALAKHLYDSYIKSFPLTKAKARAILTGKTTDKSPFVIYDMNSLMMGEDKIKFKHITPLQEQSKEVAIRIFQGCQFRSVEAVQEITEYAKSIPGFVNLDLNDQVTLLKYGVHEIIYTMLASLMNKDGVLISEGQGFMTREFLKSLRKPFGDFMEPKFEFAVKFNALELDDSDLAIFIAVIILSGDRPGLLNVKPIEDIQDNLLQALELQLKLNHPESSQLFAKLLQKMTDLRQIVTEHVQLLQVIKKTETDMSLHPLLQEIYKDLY
# Procedure, shortened: (§1)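 MG-63 cells transiently co-transfected (Lipofectamine, 4 h, serum- and antibiotic-free) with pSG5-hPPARγ and pGV-P2-PPRE luciferase reporter, replated at 40,000 cells/well. After 24 h and medium change, exposed to graded compound concentrations for 20 h. Luciferase luminescence read as the output.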
# [2] = biological target: T2, Peroxisome proliferator-activated receptor gamma (Homo sapiens, UniProt P37231); assay: Modulation of full-length human pSG5-fused PPARgamma expressed in MG-63 cells co-expressing pGV-P2-PPRE after 24 hrs by luciferase reporter gene based transactivation assay; format: cell-based; procedure, shortened: as §1
# T2 sequence (P37231 whole entry): T1 sequence (whole entry)
# [3] = tested on: Rattus norvegicus; assay: Toxicity in Wistar-Imamichi rat assessed as increase heart weight at 100 mg/kg, po qd for 14 days; format: organism-based; parameters: dose 100 mg/kg, route oral; details: in vivo, 336 h
# Procedure, shortened: (§2)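 Female Wistar–Imamichi rats, 7 weeks old on arrival, randomised by BW. Once-daily oral gavage in 0.5% methylcellulose for 14 days, n = 5, BW recorded daily. On Day 14, 0.05% Evans blue was given i.v. (0.1 mL/100 g) and aortic blood drawn at 10 min. Heart weighed. Plasma TCA-deproteinised, sonicated, A620 read, and plasma volume computed from an EB calibration curve.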
# [4] = tested on: Rattus norvegicus; assay: Toxicity in Wistar-Imamichi rat assessed as increase in body weight at 30 to 100 mg/kg, po qd for 14 days; format: organism-based; parameters: dose 30-100 mg/kg, route oral; details: in vivo, 336 h; procedure, shortened: as §2
# [5] = tested on: Rattus norvegicus; assay: Toxicity in Zucker diabetic fatty rat assessed as increase in body weight at >1 mg/kg, po qd for 12 days; format: organism-based; details: in vivo, 288 h
# Procedure, shortened: (§3)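 Female ZDF rats, 5 weeks old on arrival, acclimatised over 1 week on MR-DBT chow with 10% lard. Randomised on Day -1 by BW, PG, insulin and blood indices. Once-daily oral gavage in 0.5% methylcellulose at 0.01–100 mg/kg for 12 days, n = 5. BW recorded daily. Tail-vein plasma taken Day 12 for glucose, TG, FFA and insulin kits. Dunnett vs vehicle.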
# [6] = tested on: Rattus norvegicus; assay: Toxicity in Wistar-Imamichi rat assessed as increase plasma volume at 100 mg/kg, po qd for 14 days; format: organism-based; parameters: dose 100 mg/kg, route oral; details: in vivo, 336 h; procedure, shortened: as §2
# [7] = Terminal half life in Fischer rat at 10 mg/kg, iv; format: ADME, organism-based; parameters: dose 10 mg/kg, route intravenous; details: in vivo, read-out: beta t1/2 (converted)
# Procedure, shortened: (§4)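 Male Fischer rats, fasted overnight, received the potassium salt at 10 mg/kg (5 mg/mL, 2 mL/kg). Vehicle was 20% HCO-60 in saline orally or 5% HCO-60 intravenously. Jugular-vein blood was taken and plasma drug measured by LC-MS/MS. Non-compartmental PK analysis; oral n = 4.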
# [8] = Solubility of the compound in JP2 at pH 6.8; format: physicochemical; details: JP2, pH 6.8
# Procedure, shortened: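 Solubility was measured in JP2 medium at pH 6.8.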
# [9] = Total clearance in Fischer rat at 10 mg/kg, iv; format: ADME, organism-based; parameters: dose 10 mg/kg, route intravenous; details: in vivo; procedure, shortened: as §4
# [10] = Oral bioavailability in Fischer rat at 10 mg/kg; format: ADME, organism-based; details: in vivo; procedure, shortened: as §4
# [11] = tested on: Rattus norvegicus; assay: Antidiabetic activity in Zucker diabetic fatty rat assessed as reduction of non-fasting plasma glucose level at >1 mg/kg, po qd for 12 days; format: functional; procedure, shortened: as §3
# [12] = tested on: Rattus norvegicus; assay: Antidiabetic activity in po dosed Zucker diabetic fatty rat assessed as improvement in plasma lipids profiles administered qd for 12 days; format: functional, organism-based; procedure, shortened: as §3
# [13] = biological target: T3, Peroxisome proliferator-activated receptor alpha (Homo sapiens) (UniProt Q07869); assay: Modulation of human GAL4-fused PPARalpha LBD expressed in COS7 cells co-expressing pG5luc at 10 uM by luciferase reporter gene based transactivation assay; format: cell-based; details: COS-7
# T3 sequence (whole entry): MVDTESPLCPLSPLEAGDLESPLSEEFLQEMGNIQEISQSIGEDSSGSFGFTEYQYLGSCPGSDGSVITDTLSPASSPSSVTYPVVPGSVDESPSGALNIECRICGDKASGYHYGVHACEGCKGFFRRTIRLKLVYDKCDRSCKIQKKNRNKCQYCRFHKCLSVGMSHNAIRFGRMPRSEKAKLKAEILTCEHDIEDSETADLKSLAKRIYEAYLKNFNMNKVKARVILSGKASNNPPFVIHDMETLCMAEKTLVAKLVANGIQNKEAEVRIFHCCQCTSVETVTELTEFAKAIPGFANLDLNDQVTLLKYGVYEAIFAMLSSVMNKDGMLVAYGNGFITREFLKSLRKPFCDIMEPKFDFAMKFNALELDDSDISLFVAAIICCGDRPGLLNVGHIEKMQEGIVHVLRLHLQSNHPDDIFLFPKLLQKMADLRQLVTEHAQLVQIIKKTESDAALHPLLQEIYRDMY
# Procedure, shortened: (§5)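 COS7 cells in DMEM with 10% FBS were transfected with pM-hPPARγ, pM-PPARα or pM-PPARδ (GAL4-LBD) plus pG5luc using Lipofectamine 2000, then reseeded and held about 24 h. Serial dilutions were added, with 0.1% DMSO as control, for about 24 h more. Read-out was luciferase luminescence. Mean ± S.E.M., n = 3.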
# [14] = tested on: Rattus norvegicus; assay: Antidiabetic activity in Zucker diabetic fatty rat assessed as reduction of triglyceride level at 100 mg/kg, po qd for 12 days; format: functional, organism-based; parameters: dose 100 mg/kg; procedure, shortened: as §3
# [15] = tested on: Rattus norvegicus; assay: Antidiabetic activity in Zucker diabetic fatty rat assessed as reduction of free fatty acids level at >1 mg/kg, po qd for 12 days; format: functional, organism-based; procedure, shortened: as §3
# [16] = biological target: T1, Peroxisome proliferator-activated receptor gamma (Homo sapiens); assay: Modulation of human GAL4-fused PPARgamma LBD expressed in COS7 cells co-expressing pG5luc by luciferase reporter gene based transactivation assay relative to control; format: cell-based; details: COS-7; procedure, shortened: as §5
# [17] = biological target: T4, Peroxisome proliferator-activated receptor delta (Homo sapiens) (UniProt Q03181); assay: Modulation of human GAL4-fused PPARdelta LBD expressed in COS7 cells co-expressing pG5luc at 10 uM by luciferase reporter gene based transactivation assay; format: cell-based; details: COS-7; procedure, shortened: as §5
# T4 sequence (whole entry): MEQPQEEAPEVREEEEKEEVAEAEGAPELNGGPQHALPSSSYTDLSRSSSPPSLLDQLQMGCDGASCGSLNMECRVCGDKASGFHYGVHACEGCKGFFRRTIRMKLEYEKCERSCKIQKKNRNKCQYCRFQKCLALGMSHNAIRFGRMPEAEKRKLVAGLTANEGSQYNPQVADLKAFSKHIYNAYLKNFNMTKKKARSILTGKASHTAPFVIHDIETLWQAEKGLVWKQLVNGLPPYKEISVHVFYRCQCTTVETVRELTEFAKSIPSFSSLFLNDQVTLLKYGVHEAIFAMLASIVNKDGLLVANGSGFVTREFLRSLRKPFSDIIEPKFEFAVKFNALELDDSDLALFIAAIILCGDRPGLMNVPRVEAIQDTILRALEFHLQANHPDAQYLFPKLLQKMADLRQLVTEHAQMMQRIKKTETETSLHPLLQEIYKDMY
smiles,measurement,setting,value
COc1cc(O)c2c(c1C(=O)NCc1c(C)ccc3ccc(F)cc13)OC1=CC(O)=C(C(C)=O)C(=O)[C@]12C,Emax,[1],40%
same,EC50,[2],65 nM
CCc1cc(F)c2ccccc2c1CNC(=O)c1c(OC)cc(O)c2c1OC1=CC([O-])=C(C(C)=O)C(=O)[C@]12C.[K+],Activity,[3],Non-toxic
same,Activity,[4],Toxic
same,Activity,[5],Toxic
same,Activity,[6],Non-toxic
same,half-life,[7],4 h
same,solubility,[8],910 µg/mL
same,clearance,[9],6.98 mL/min/kg
same,bioavailability,[10],58%
same,Activity,[11],<200 mg/dL
COc1cc(O)c2c(c1C(=O)NCc1c(C)ccc3c(F)cccc13)OC1=CC(O)=C(C(C)=O)C(=O)[C@]12C,Emax,[1],39%
same,EC50,[2],16 nM
COc1cc(O)c2c(c1C(=O)NCc1c(C)cc(Cl)c3ccccc13)OC1=CC(O)=C(C(C)=O)C(=O)[C@]12C,Emax,[1],57%
same,EC50,[2],22 nM
COc1cc(O)c2c(c1C(=O)NCc1c(C)ccc3ccc(Cl)cc13)OC1=CC(O)=C(C(C)=O)C(=O)[C@]12C,Emax,[1],44%
same,EC50,[2],4.9 nM
COc1cc(O)c2c(c1C(=O)NCc1cccc3ccccc13)OC1=CC(O)=C(C(C)=O)C(=O)[C@]12C,Emax,[1],47%
same,EC50,[2],180 nM
COc1cc(O)c2c(c1C(=O)NCc1c(C)ccc3c(Cl)cccc13)OC1=CC(O)=C(C(C)=O)C(=O)[C@]12C,Emax,[1],59%
same,EC50,[2],170 nM
CCc1cc(F)c2ccccc2c1CNC(=O)c1c(OC)cc(O)c2c1OC1=CC(O)=C(C(C)=O)C(=O)[C@]12C,Emax,[1],38%
same,Activity,[12],Dose-dependent effect
same,Activity,[13],inactive
same,Activity,[14],Active
same,Activity,[15],Active
same,Emax,[16],64%
same,Activity,[17],inactive
